The species entered for one assay is Oryctolagus cuniculus. Briefly: Displacement of [3H]diltiazem from rabbit skeletal muscle calcium channel. The assay is classed as tissue-based. The settings on record: Muscle tissue.
The species entered for assay [1] is Rattus norvegicus. Briefly: Degradation of compound in incubations at 25 uM with normal rat liver microsomes after 1 hour relative to initial concentration of 1 uM. Type of assay: functional. The essentials:
(§1)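 Each compound incubated at 25 µM with normal rat liver microsomes, P-450 at 1.45 nM/mg microsomal protein. Remaining substrate sampled at 15 min, 1 h, 4 h and 24 h and expressed relative to an initial concentration of 1.0. Single determination (n = 1).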
(Liver microsomes are a subcellular fraction often used to study metabolism.)

The species named for assay [2] is Rattus norvegicus. Put plainly: Degradation of compound in incubations at 25 uM with normal rat liver microsomes after 24 hour relative to initial concentration of 1 uM. The assay is classed as functional. The essentials: as §1
The species named for assay [3] is Rattus norvegicus. Briefly: Degradation of compound in incubations at 25 uM with normal rat liver microsomes after 4 hour relative to initial concentration of 1 uM. The assay is classed as functional. The essentials: as §1
For a further assay, the target named is Substance-P receptor (Homo sapiens, UniProt P25103). Briefly: Displacement of [125 I]-Tyr8 SP from the cloned human Tachykinin receptor 1 expressed in CHO cells. Type of assay: cell-based.
For assay [4], the species on record is Rattus norvegicus. Put plainly: Degradation of compound in incubations at 25 uM with normal rat liver microsomes after 15 min relative to initial concentration of 1 uM. Type of assay: functional. In short, it runs like this:
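Incubated at 25 µM with normal rat liver microsomes; P-450 at 1.45 nM/mg microsomal protein. Sampled at 15 min, 1 h, 4 h and 24 h. Remaining substrate reported relative to an initial level of 1.0, n = 1.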

For the next assay, the system named is Cavia porcellus. Briefly: Inhibition of SP- induced dermal guinea pig after peroral administration. The settings on record: read-out: ID50 (the source's name). Type of assay: functional. The essentials: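 Guinea pigs dosed orally with antagonist, then challenged 1 h later with intradermal substance P. Vascular leakage measured as extravasation of Evans blue dye. ID50 (mg/kg po) taken from dose-response data, 5-12 animals per data point.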

Assay [5] concerns Rattus norvegicus. Briefly: Inhibition of […] of the rat after intravenous administration. The assay is classed as functional. The settings on record: read-out: ID50 (the source's name). In short, it runs like this:
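Rats given test compound intravenously. Plasma extravasation in the dura mater measured, n = 8-10. ID50 reported in mg/kg iv.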

Where only a bound is given, the exact number is not on record here.

What is called IC50 is the point on the concentration scale where inhibition reaches its midpoint. The low end stands for greater potency in that assay, the high end for weaker potency in that assay.

Chain of Substance-P receptor (P25103 whole entry): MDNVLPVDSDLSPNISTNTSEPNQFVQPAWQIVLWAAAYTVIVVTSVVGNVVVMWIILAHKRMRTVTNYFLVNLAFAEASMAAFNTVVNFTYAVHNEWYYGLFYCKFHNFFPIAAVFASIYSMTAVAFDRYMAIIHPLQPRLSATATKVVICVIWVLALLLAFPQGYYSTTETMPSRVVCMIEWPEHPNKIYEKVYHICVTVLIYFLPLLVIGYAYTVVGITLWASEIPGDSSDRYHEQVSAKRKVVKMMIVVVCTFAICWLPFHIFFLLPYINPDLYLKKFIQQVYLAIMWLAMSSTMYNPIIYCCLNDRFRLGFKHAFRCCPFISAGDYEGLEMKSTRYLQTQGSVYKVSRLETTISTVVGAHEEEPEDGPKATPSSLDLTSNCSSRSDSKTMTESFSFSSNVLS

For `FC(F)(F)c1cc(CO[C@H]2CCCN(Cc3c[nH]cn3)[C@H]2c2ccccc2)cc(C(F)(F)F)c1`, the Binding affinity in the assay listed under Oryctolagus cuniculus turned out to be 2.3 µM. The Concentration was 0.72 µM in the assay filed under Rattus norvegicus [1], 0.18 µM in the assay listed under Rattus norvegicus [2] and 0.55 µM in the assay filed under Rattus norvegicus [3].
For `FC(F)(F)c1cc(CO[C@H]2CCCN(Cc3cocn3)[C@H]2c2ccccc2)cc(C(F)(F)F)c1`, the Binding affinity in the assay listed under Oryctolagus cuniculus was 23 µM. Moreover, the IC50 at Substance-P receptor amounted to 1 nM. Further, in the assay filed under Rattus norvegicus [4], the Relative oncentration was 0.05 µM.
As for `COc1ccccc1CN[C@H]1CCCN[C@H]1c1ccccc1` [CP-99994], in the assay filed under Oryctolagus cuniculus, the Binding affinity came to 4 µM. The ED50 in the assay with Cavia porcellus was 1.6 mg/kg; in the assay with Rattus norvegicus [5] it was 0.052 mg/kg.
In the case of `FC(F)(F)c1cc(CO[C@H]2CCCN(Cc3nnco3)[C@H]2c2ccccc2)cc(C(F)(F)F)c1`, the Binding affinity in the assay listed under Oryctolagus cuniculus came to 10 µM. Further, the IC50 at Substance-P receptor came to 0.97 nM.
`FC(F)(F)c1cc(CO[C@H]2CCCN(Cc3ccco3)[C@H]2c2ccccc2)cc(C(F)(F)F)c1` showed an IC50 at Substance-P receptor of 36 nM.
Same read-out and setting: the result for `FC(F)(F)c1cc(CO[C@H]2CCCN(Cc3nnn[nH]3)[C@H]2c2ccccc2)cc(C(F)(F)F)c1` reads 43 nM.
As for `FC(F)(F)c1cc(CO[C@H]2CCCN(Cc3nc[nH]n3)[C@H]2c2ccccc2)cc(C(F)(F)F)c1`, the Binding affinity in the assay listed under Oryctolagus cuniculus is more than 100 µM. In addition, the ED50 in the assay on Cavia porcellus is 0.4 mg/kg; with Rattus norvegicus [5], 0.008 mg/kg.

(Values after ChEMBL document CHEMBL1129245, “N-heteroaryl-2-phenyl-3-(benzyloxy)piperidines: a novel class of potent orally active human NK1 antagonists” (J Med Chem, 1996).)
